Experimental data pooled from the literature.
Compare with care: the assays were run in different laboratories.
Target: RAC-beta serine/threonine-protein kinase (AKT2, Homo sapiens, UniProt P31751)

Structure (SMILES) | observed | mode | method | concentration | measurement | result
COc1cc(Nc2cnc(C#N)c(O[C@H](C)CN(C)C)n2)ncc1-c1cnn(C)c1 | enzyme activity | inhibitor | radiometric | 10 µM | remaining activity | 67%
Nc1nc(NC2CCCCC2)sc1C(=O)c1ccccc1 | enzyme activity | inhibitor | – | 10 µM | remaining activity | 73%
COc1cc2ncnc(Nc3ccc(Oc4ccccc4)cc3C)c2cc1OC | enzyme activity | inhibitor | – | 1 µM | inhibition | 7%
Cc1ccc(NC(=O)c2ccc(C)c(C(F)(F)F)c2)cc1C#Cc1nn(C2CCC(O)CC2)c2ncnc(N)c12 (stereo not drawn) | cell-free assay | – | – | 10 µM | remaining signal | 127%
Nc1nc(Nc2ccc(S(N)(=O)=O)cc2)nn1C(=O)c1c(F)cccc1F | cell-free assay | – | – | 0.5 µM | remaining signal | 107%
CN1CC(Oc2cnc(C#N)cc2-c2ccn3nc(NC(=O)C4CC4)cc3c2)C1 | enzyme activity | inhibitor | – | 1 µM | inhibition | -3%
Cc1cc(NC(=O)c2cccc3cc(-c4cccc5[nH]nc(N)c45)ccc23)ccc1F | enzyme activity | inhibitor | – | 0.1 µM | activity vs control | 123%
COc1cc(Cl)c(C(=O)N[C@@H](CN[C@H]2CC[C@@H](N)CC2)Cc2ccc(C#N)cc2)cc1-c1ccc(CN[C@H](C)c2ccc(C)cc2)o1 | enzyme activity | inhibitor | – | 1 µM | remaining activity | 65%
CNC(=O)Nc1ccc2c(c1)CC[C@@]21OC(=O)N(CC(=O)N(Cc2ccc(F)cc2)[C@@H](C)C(F)(F)F)C1=O | cell-free assay | – | competition with immobilised ligand | 1 µM | remaining binding | 80%
CCCOc1ccc(OC)c(F)c1C(=O)c1ccc(C(=O)N[C@@H]2CNC[C@H]2NC(=O)c2ccc3[nH]ncc3c2)cc1 | enzyme activity | inhibitor | – | 10 µM | remaining activity | 49%
N#CCCc1ccc2c(c1)-c1[nH]c3ccc([N+](=O)[O-])cc3c1CC(=O)N2 | cell-free assay | – | – | 0.5 µM | remaining signal | 100%
O=C(Nc1cnn(-c2csc(C(=O)NC3COC3)c2)c1)Nc1c(F)cccc1Cl | enzyme activity | inhibitor | – | 5 µM | remaining activity | 104%
Cc1ccc(C(=O)Nc2ccc(CN3CCN(C)CC3)c(C(F)(F)F)c2)cc1C#Cc1cnc2cccnn12 | enzyme activity | inhibitor | – | 23.5 nM | remaining activity | 95%
Cc1cnc(NC2CCOCC2)nc1-n1cnc(C(=O)NC(CN)c2cc(F)cc(Cl)c2)c1 (stereo not drawn) | enzyme activity | inhibitor | radiometric | 1 µM | remaining activity | 92%
CC(C)(O)[C@H]1CC[C@H](Nc2ccc3ncc(-c4cccc(C(F)(F)F)c4)n3n2)CC1 | enzyme activity | inhibitor | – | 1 µM | remaining activity | 102%
O=C(N[C@H]1CCCCC/C=C\C2C[C@@]2(C(=O)O)NC(=O)[C@@H]2C[C@@H](Oc3ccncc3)CN2C1=O)OC1CCCC1 (stereo partly drawn) | binding | – | competition with immobilised ligand | 1 µM | remaining binding | 85%
CNC(=O)c1cc(Oc2ccc(NC(=O)Nc3ccc(Cl)c(C(F)(F)F)c3)cc2)ccn1 | cell-free assay | – | – | 0.5 µM | remaining signal | 103%
Cc1nccc(COC(=O)N2C[C@@H]3[C@@H](CNC(=O)c4ccc5[nH]nnc5c4)[C@@H]3C2)n1 | cell-free assay | – | competition with immobilised ligand | 1 µM | remaining binding | 98%
O=C(Nc1cc(-c2ccc(Cl)cc2)[nH]n1)C1CCCCC1 | enzyme activity | inhibitor | – | 10 µM | activity vs control | 75%
CC(C)(C)c1nc(-c2cccc(NS(=O)(=O)c3c(F)cccc3F)c2F)c(-c2ccnc(N)n2)s1 | enzyme activity | inhibitor | radiometric | 1 µM | remaining activity | 91%
O=C(NS(=O)(=O)c1ccc(NCC2CCOCC2)c([N+](=O)[O-])c1)c1ccc(N2CCN(Cc3ccc(C(F)(F)F)cc3-c3ccc(Cl)cc3)CC2)cc1Oc1cnc2[nH]ccc2c1 | cell-free assay | – | competition with immobilised ligand | 1 µM | remaining binding | 100%
Oc1cccc(-c2nc(N3CCOCC3)c3oc4ncccc4c3n2)c1 | enzyme activity | inhibitor | – | 10 µM | remaining activity | 114%
COc1ccc2c(c1)O[C@H](c1ccc(OC)c(OC)c1)C[C@@H]2NC(=O)C1(c2ccc3c(c2)OC(F)(F)O3)CC1 | cell-free assay | – | competition with immobilised ligand | 1 µM | remaining binding | 96%
Cc1sc(C(=O)NC2COC2)cc1-n1cc(NC(=O)Nc2c(F)cccc2Cl)cn1 | enzyme activity | inhibitor | – | 10 µM | remaining activity | 88.9%
O=C(O)c1cc(-c2ccc(C3CCNCC3)cc2)c2ccc(-c3ccc(C(F)(F)F)cc3)cc2c1 | cell-free assay | – | competition with immobilised ligand | 1 µM | remaining binding | 95%
COc1cc(F)ccc1-c1ncnc(Nc2cccc(C[S@](C)(=N)=O)c2)n1 | enzyme activity | inhibitor | – | 10 µM | activity vs control | 112%
Cc1c(C(=O)O)cc(-c2ccc(C3CCNCC3)cc2)c2ccc(-c3ccc(C(F)(F)F)cc3)cc12 | binding | – | competition with immobilised ligand | 1 µM | remaining binding | 100%
CC(C)(C)C(=O)c1sc(NC2CCCCC2)nc1N | enzyme activity | inhibitor | – | 10 µM | remaining activity | 83%
C[C@H](c1cccc(C#N)c1)n1cc(Cl)cc(C(N)=O)c1=N | cell-free assay | – | competition with immobilised ligand | 1 µM | remaining binding | 100%
O=C1Nc2ccc(Cl)cc2C1=Cc1cc(Cl)c(O)c(Cl)c1 | cell-free assay | – | – | 0.5 µM | remaining signal | 93.9%
